From ChEMBL document CHEMBL3120078, “Benzofuran derivatives as a novel class of inhibitors of mTOR signaling” (Eur J Med Chem, 2014)
Activity calls are given as the source filed them. The rule behind the calls is not given here.

Assays:
SQ20B [1] = experiment: Cytotoxicity against human SQ20B cells after 72 hrs by MTT assay; format: functional, cell-based
How it was run: (§1)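 Cells grown in RPMI with 10% FCS, 2 mM glutamine and antibiotics at 37 °C, 5% CO2, seeded at 2 × 10³ cells/well. Treated 72 h, then MTT 0.4 mg/ml for 4 h at 37 °C. Formazan dissolved in DMSO, absorbance read at 560 nm. Untreated wells and cell-free wells as controls. IC50 taken from dose–response curves.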

HOP-62 = experiment: Cytotoxicity against human HOP62 cells after 72 hrs by MTT assay; format: functional, cell-based; conditions: HOP-62, 72 h; how it was run: as §1
[2] = Cytotoxicity against human SKHEP1 cells after 72 hrs by MTT assay; format: functional, cell-based; conditions: SK-HEP1, 72 h
DU-145 = experiment: Cytotoxicity against human DU145 cells after 72 hrs by MTT assay; format: functional, cell-based; conditions: DU-145, 72 h
OVCAR-3 = experiment: Cytotoxicity against human OVCAR3 cells after 72 hrs by MTT assay; format: functional, cell-based; conditions: OVCAR-3, 72 h
HT-29 = experiment: Cytotoxicity against human HT-29 cells after 72 hrs by MTT assay; format: functional, cell-based; conditions: HT-29, 72 h; how it was run: as §1
CAKI-1 = experiment: Cytotoxicity against human Caki1 cells after 72 hrs by MTT assay; format: functional, cell-based; conditions: CAKI-1, 72 h
[3] = Cytotoxicity against human ColoR cells after 72 hrs by MTT assay; format: functional, cell-based; how it was run: as §1
HCT-116 = experiment: Cytotoxicity against human HCT116 cells after 72 hrs by MTT assay; format: functional, cell-based; conditions: HCT-116, 72 h; how it was run: as §1
COLO 205 = experiment: Cytotoxicity against human COLO205 cells after 72 hrs by MTT assay; format: functional, cell-based; conditions: COLO 205, 72 h; how it was run: as §1
mTORC1 (Homo sapiens) [4] = molecular target: T1, mTORC1 (Homo sapiens) (UniProt P42345+Q8N122+Q9BVC4); experiment: Inhibition of mTORC1 in human SQ20B cells assessed as AKT phosphorylation after 10 to 12 hrs by pull down assay; format: cell-based
T1 sequence (Q8N122 whole entry, looked up, other chains not shown): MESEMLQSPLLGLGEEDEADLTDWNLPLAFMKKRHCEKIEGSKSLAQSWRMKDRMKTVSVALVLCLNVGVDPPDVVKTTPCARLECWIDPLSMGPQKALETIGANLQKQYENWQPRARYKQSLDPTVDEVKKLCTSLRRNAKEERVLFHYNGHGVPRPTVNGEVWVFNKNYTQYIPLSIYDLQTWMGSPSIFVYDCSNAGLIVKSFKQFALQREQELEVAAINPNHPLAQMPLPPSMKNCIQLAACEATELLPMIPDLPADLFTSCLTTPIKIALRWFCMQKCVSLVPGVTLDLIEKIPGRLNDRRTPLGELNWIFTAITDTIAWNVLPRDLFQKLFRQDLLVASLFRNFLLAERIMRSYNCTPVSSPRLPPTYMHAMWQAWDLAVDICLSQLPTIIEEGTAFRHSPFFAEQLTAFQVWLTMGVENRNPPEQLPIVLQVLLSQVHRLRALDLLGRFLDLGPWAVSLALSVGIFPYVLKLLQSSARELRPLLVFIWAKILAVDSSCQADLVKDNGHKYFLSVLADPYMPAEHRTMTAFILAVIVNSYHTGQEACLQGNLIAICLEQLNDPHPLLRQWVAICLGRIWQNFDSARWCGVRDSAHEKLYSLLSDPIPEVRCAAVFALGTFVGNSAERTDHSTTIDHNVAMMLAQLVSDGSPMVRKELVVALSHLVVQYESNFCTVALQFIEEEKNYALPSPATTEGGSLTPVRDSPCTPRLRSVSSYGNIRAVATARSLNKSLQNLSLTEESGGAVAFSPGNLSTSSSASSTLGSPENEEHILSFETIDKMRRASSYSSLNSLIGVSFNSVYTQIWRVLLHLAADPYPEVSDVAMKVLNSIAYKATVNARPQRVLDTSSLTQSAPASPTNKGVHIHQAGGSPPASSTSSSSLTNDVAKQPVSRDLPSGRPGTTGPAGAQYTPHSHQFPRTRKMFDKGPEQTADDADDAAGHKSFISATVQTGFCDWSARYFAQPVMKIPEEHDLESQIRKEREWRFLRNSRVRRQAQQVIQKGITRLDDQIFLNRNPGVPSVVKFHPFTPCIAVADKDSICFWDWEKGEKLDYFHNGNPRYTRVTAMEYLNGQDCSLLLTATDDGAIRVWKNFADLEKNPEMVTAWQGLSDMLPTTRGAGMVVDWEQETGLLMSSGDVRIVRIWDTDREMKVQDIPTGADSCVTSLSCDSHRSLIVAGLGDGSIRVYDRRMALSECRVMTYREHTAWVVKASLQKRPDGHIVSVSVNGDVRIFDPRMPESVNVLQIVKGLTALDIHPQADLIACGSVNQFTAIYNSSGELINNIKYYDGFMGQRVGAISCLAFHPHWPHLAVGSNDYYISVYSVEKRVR
T1 sequence (Q9BVC4 whole entry, looked up, other chains not shown): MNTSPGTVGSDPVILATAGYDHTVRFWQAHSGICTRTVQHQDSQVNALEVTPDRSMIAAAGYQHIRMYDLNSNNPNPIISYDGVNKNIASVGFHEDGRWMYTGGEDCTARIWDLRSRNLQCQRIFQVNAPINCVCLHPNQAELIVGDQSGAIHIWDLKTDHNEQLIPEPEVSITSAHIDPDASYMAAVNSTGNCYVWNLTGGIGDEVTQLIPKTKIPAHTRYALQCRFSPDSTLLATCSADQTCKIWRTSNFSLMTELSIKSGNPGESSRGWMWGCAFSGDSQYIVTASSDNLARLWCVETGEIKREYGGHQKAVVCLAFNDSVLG

[5] = molecular target: T2, 3-phosphoinositide-dependent protein kinase 1 (Homo sapiens) (UniProt O15530); experiment: Binding affinity to PDK1 in human SQ20B cells after 10 to 12 hrs by pull down assay; format: cell-based
T2 sequence (whole entry): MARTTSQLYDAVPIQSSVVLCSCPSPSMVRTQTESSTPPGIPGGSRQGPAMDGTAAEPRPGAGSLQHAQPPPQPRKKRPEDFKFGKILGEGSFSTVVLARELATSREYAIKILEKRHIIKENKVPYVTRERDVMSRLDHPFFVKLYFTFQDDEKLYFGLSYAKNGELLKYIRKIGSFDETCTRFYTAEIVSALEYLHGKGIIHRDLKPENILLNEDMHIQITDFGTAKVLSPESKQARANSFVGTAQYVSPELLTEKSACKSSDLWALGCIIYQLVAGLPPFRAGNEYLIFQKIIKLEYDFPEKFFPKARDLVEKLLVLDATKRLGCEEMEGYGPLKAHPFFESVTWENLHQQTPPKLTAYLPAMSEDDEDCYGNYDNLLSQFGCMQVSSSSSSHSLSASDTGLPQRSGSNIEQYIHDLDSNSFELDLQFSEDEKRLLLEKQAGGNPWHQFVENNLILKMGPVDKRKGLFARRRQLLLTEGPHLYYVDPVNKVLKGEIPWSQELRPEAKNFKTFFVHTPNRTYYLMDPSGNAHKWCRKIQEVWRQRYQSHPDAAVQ

mTORC1 (Homo sapiens) [6] = molecular target: T1, mTORC1 (Homo sapiens); experiment: Inhibition of mTORC1 in human SQ20B cells assessed as inhibition of S6 ribosomal protein phosphorylation after 10 to 12 hrs by pull down assay; format: cell-based
[7] = molecular target: Regulatory-associated protein of mTOR (Homo sapiens) (UniProt Q8N122); experiment: Binding affinity to raptor in human SQ20B cells after 10 to 12 hrs by pull down assay; format: cell-based
Chain of Regulatory-associated protein of mTOR (Homo sapiens) (Q8N122 whole entry): as the sequence (Q8N122 whole entry, looked up, other chains not shown) above

SQ20B [8] = experiment: Binding affinity to PI3K in human SQ20B cells after 10 to 12 hrs by pull down assay; format: cell-based
[9] = molecular target: T3, RAC-alpha serine/threonine-protein kinase (Homo sapiens, UniProt P31749); experiment: Binding affinity to Akt in human SQ20B cells after 10 to 12 hrs by pull down assay; format: cell-based
T3 sequence (P31749 whole entry): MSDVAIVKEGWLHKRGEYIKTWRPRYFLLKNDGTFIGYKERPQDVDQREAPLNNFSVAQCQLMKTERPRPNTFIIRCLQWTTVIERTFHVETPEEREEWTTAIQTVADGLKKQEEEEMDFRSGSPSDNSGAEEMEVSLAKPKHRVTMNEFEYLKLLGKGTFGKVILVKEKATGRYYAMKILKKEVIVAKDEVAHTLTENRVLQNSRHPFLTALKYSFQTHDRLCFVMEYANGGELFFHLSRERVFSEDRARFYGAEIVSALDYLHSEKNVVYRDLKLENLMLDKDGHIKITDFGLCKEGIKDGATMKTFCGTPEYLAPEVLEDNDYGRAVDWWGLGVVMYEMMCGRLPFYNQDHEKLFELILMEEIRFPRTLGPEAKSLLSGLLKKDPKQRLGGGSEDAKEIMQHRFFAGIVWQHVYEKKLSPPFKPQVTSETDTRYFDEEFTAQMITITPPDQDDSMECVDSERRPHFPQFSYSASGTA

[10] = molecular target: Rapamycin-insensitive companion of mTOR (Homo sapiens) (UniProt Q6R327); experiment: Binding affinity to rictor in human SQ20B cells after 10 to 12 hrs by pull down assay; format: cell-based
Chain of Rapamycin-insensitive companion of mTOR (Homo sapiens) (Q6R327 whole entry): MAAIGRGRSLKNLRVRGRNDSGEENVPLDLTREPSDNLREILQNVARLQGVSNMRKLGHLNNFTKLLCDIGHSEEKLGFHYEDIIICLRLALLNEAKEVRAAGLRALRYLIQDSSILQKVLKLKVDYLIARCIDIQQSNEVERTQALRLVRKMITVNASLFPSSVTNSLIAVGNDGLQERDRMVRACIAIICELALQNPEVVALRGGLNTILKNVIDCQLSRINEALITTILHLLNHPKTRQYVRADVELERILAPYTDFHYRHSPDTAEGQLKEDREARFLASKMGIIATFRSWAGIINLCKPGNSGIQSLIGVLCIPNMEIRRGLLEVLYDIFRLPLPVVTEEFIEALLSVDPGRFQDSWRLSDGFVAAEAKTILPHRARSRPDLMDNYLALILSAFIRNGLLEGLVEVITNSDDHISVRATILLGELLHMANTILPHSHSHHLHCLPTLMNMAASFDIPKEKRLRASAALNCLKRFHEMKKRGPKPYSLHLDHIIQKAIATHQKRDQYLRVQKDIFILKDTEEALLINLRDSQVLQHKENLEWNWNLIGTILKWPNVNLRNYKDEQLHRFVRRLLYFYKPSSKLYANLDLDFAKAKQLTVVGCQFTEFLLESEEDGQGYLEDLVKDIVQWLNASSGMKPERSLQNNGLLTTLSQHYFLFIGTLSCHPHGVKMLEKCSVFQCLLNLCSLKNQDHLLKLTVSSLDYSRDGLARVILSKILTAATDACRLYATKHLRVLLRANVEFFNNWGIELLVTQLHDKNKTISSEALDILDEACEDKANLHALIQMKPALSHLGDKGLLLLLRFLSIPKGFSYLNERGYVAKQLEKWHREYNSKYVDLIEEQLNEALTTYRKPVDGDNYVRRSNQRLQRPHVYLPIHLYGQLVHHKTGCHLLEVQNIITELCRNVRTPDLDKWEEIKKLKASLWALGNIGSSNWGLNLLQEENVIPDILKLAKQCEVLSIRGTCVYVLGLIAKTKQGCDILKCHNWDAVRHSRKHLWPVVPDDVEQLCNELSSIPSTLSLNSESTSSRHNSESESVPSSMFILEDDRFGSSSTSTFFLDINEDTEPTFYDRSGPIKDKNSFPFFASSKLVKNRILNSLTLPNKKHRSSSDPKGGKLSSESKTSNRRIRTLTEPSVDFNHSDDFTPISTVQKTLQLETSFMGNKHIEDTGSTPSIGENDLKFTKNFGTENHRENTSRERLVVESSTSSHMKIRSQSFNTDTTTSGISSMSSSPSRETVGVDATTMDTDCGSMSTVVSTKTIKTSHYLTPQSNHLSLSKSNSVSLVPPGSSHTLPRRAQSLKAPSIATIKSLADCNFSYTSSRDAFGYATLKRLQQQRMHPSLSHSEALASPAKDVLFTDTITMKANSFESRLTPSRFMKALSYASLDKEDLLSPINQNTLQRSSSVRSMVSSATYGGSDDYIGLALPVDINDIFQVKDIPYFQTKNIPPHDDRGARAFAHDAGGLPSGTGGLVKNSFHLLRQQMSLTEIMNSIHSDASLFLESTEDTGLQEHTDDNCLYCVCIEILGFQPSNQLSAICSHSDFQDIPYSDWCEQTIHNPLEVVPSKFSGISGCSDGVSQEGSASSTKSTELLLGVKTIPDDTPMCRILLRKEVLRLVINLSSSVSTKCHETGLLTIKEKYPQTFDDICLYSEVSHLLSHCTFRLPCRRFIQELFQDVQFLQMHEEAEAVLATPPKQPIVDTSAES

[11] = molecular target: Serine/threonine-protein kinase mTOR (Homo sapiens) (UniProt P42345); experiment: Binding affinity to mTOR in human SQ20B cells after 10 to 12 hrs by pull down assay; format: cell-based
[12] = Cytotoxicity against human 786-O cells; format: functional, cell-based; conditions: 786-0
[13] = molecular target: T3, RAC-alpha serine/threonine-protein kinase; experiment: Inhibition of Akt/mTOR in human 786-O cells assessed as inhibition of nuclear export of transcription factor FOXO1a; format: cell-based
HOP-92 = experiment: Cytotoxicity against human HOP92 cells after 72 hrs by MTT assay; format: functional, cell-based; conditions: HOP-92, 72 h
HCC 2998 = experiment: Cytotoxicity against human HCC2998 cells after 72 hrs by MTT assay; format: functional, cell-based; conditions: HCC 2998, 72 h

For `CN(Cc1c(O)ccc2oc(Cc3ccccc3)cc12)C1CCCCC1`, the IC50 (SQ20B [1]) was 12 µM.
`Oc1ccc2oc(Cc3ccccc3)cc2c1CN1CCCC(O)C1` (stereo not given) gave an IC50 (SQ20B [1]) of 11 µM.
Molecule `COc1cccc2cc(-c3nc([C@H]4CC[C@H](C(=O)O)CC4)n4ncnc(N)c34)[nH]c12` [OSI-027] has an IC50 (HOP-62) of 41 µM, an IC50 [2] of 3.2 µM and an IC50 (DU-145) of 4.1 µM. For the same molecule, the IC50 (OVCAR-3) was 8.1 µM, the IC50 (HT-29) was 55 µM and the IC50 (CAKI-1) was 1.9 µM. For the same molecule, the IC50 [3] was 5.8 µM, the IC50 (HCT-116) was 5.6 µM and the IC50 (COLO 205) was 5.8 µM. It also gave an IC50 (SQ20B [1]) of 1.3 µM.
In the case of `Oc1ccc2oc(C(O)c3ccccc3)cc2c1CN1CCC(N2CCCCC2)CC1` (stereo not given), the IC50 (SQ20B [1]) is reported as 13 µM.
In the case of `Oc1ccc2oc(Cc3ccccc3)cc2c1CN1CCC(c2ccccc2)CC1`, the IC50 (SQ20B [1]) is reported as > 200 µM.
`OCCOCCN1CCN(Cc2c(O)ccc3oc(Cc4ccccc4)cc23)CC1` gave an IC50 (SQ20B [1]) of 21 µM.
`Oc1ccc2oc(Cc3ccccc3)cc2c1CN1CCOCC1` showed an IC50 (SQ20B [1]) of 6.5 µM.
For `O=C(c1ccccc1)c1cc2c(CN3CCC(N4CCCCC4)CC3)c(O)ccc2o1`, the IC50 (SQ20B [1]) was 17 µM.
Work on `Oc1ccc2oc(Cc3ccccc3)cc2c1CN1CCC(N2CCCCC2)CC1` yielded an IC50 (HOP-62) of 11 µM, an IC50 [2] of 11 µM and an IC50 (DU-145) of 20 µM. The IC50 (OVCAR-3) was 19 µM, the IC50 (HT-29) was 5.1 µM and the IC50 (CAKI-1) was 6.9 µM. For the same molecule, the IC50 [3] was 3.7 µM, the IC50 (HCT-116) was 12 µM and the IC50 (COLO 205) was 3.1 µM. For the same molecule, the IC50 (SQ20B [1]) was 3 µM.
With `OCCN(Cc1c(O)ccc2oc(Cc3ccccc3)cc12)C1CCCCC1` the IC50 (SQ20B [1]) was 27 µM.
In the case of `Oc1ccc2oc(Cc3ccccc3)cc2c1CN1CCN(Cc2ccccc2)CC1`, the IC50 (SQ20B [1]) is reported as 36 µM.
For `CN(CCO)Cc1c(O)ccc2oc(Cc3ccccc3)cc12`, the IC50 (SQ20B [1]) was 30 µM.
In the case of `O=C(CCC(=O)ON1C(=O)CCC1=O)NCCNC(=O)COC(=O)NCCOCCOCCOCCOCCOCCOCCNC(=O)C1CCN(C2CCN(Cc3c(O)ccc4oc(-c5ccccc5)cc34)CC2)CC1`, the inhibition (mTORC1 (Homo sapiens) [4]) is reported as “Active”, the Activity [5] is reported as “inactive” and the inhibition (mTORC1 (Homo sapiens) [6]) is reported as “Dose-dependent effect”. The Activity [7] was “inactive”, the Activity (SQ20B [8]) was “inactive” and the Activity [9] was “inactive”. For the same molecule, the Activity [10] was “inactive” and the Activity [11] was “Active”.
Work on `CCN(CC)Cc1c(O)ccc2oc(Cc3ccccc3)cc12` yielded an IC50 (SQ20B [1]) of 12 µM.
Work on `CN(C)Cc1c(O)ccc2oc(Cc3ccccc3)cc12` yielded an IC50 [12] of 10 µM, an IC50 [13] of 20 µM and an IC50 (SQ20B [1]) of 33 µM. The IC50 (HOP-92) was 40 µM and the IC50 (HCC 2998) was 40 µM.
In the case of `NC(=O)C1CCN(Cc2c(O)ccc3oc(Cc4ccccc4)cc23)CC1`, the IC50 (SQ20B [1]) is reported as 85 µM.
In the case of `Oc1ccc2oc(Cc3ccccc3)cc2c1CN1CCC(N2CCCC2)CC1`, the inhibition (mTORC1 (Homo sapiens) [6]) is reported as “Dose-dependent effect” and the IC50 (SQ20B [1]) is reported as 3 µM.
With `CN1CCN(Cc2c(O)ccc3oc(Cc4ccccc4)cc23)CC1` the IC50 (SQ20B [1]) was 18 µM.
Work on `Oc1ccc2oc(-c3ccccc3)cc2c1CN1CCC(N2CCCCC2)CC1` yielded an IC50 (HOP-62) of 54 µM, an IC50 [2] of 42 µM and an IC50 (DU-145) of 13 µM. It also gave an IC50 (OVCAR-3) of 22 µM, an IC50 (HT-29) of 45 µM and an IC50 (CAKI-1) of 26 µM. For the same molecule, the IC50 [3] was 18 µM, the IC50 (HCT-116) was 57 µM and the IC50 (COLO 205) was 6.3 µM. For the same molecule, the IC50 (SQ20B [1]) was 2.8 µM.
With `CON(C)Cc1c(O)ccc2oc(Cc3ccccc3)cc12` the IC50 (SQ20B [1]) was 40 µM.
`CO[C@H]1C[C@@H]2CC[C@@H](C)[C@@](O)(O2)C(=O)C(=O)N2CCCC[C@H]2C(=O)O[C@H]([C@H](C)C[C@@H]2CC[C@@H](OCCO)[C@H](OC)C2)CC(=O)[C@H](C)/C=C(\C)[C@@H](O)[C@@H](OC)C(=O)[C@H](C)C[C@H](C)/C=C/C=C/C=C/1C` [EVEROLIMUS] showed an IC50 (HOP-62) of 19 µM, an IC50 [2] of 12 µM and an IC50 (DU-145) of 8 µM. It also gave an IC50 (OVCAR-3) of 16 µM, an IC50 (HT-29) of 15 µM and an IC50 (CAKI-1) of 14 µM. It also gave an IC50 [3] of 8.7 µM, an IC50 (HCT-116) of 12 µM and an IC50 (COLO 205) of 20 µM. For the same molecule, the IC50 (SQ20B [1]) was 5.5 µM.
In the case of `O=C(NCCOCCO)C1CCN(C2CCN(Cc3c(O)ccc4oc(Cc5ccccc5)cc34)CC2)CC1`, the IC50 (SQ20B [1]) is reported as 14 µM.
In the case of `Oc1ccc2oc(Cc3ccccc3)cc2c1CN1CCC(O)CC1`, the IC50 (SQ20B [1]) is reported as 13 µM.
Molecule `O=CN1CCN(Cc2c(O)ccc3oc(Cc4ccccc4)cc23)CC1` has an IC50 (SQ20B [1]) of 49 µM.
In the case of `OCCN(CCO)Cc1c(O)ccc2oc(Cc3ccccc3)cc12`, the IC50 (SQ20B [1]) is reported as > 200 µM.
With `Oc1ccc2oc(Cc3ccccc3)cc2c1CN1CCc2ccccc2C1` the IC50 (SQ20B [1]) was 16 µM.
Molecule `CN(Cc1ccccc1)Cc1c(O)ccc2oc(Cc3ccccc3)cc12` has an IC50 (SQ20B [1]) of 12 µM.
